Active and inactive are the calls of the source. The calls are words filed in the database; no cut-off is given here.
Legend:
[1] = biological target: T1, Muscarinic acetylcholine receptor M3 (Homo sapiens, UniProt P20309); test: Antagonist activity at human muscarinic acetylcholine M3 receptor expressed in CHO cells assessed as inhibition of Ach-induced calcium mobilization by FLIPR analysis; format: functional, cell-based
In short: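 Calcium mobilization read by standard FLIPR protocol. IC50 in nM, mean of two or more independent assays.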
Target sequence in this assay (P20309 whole entry): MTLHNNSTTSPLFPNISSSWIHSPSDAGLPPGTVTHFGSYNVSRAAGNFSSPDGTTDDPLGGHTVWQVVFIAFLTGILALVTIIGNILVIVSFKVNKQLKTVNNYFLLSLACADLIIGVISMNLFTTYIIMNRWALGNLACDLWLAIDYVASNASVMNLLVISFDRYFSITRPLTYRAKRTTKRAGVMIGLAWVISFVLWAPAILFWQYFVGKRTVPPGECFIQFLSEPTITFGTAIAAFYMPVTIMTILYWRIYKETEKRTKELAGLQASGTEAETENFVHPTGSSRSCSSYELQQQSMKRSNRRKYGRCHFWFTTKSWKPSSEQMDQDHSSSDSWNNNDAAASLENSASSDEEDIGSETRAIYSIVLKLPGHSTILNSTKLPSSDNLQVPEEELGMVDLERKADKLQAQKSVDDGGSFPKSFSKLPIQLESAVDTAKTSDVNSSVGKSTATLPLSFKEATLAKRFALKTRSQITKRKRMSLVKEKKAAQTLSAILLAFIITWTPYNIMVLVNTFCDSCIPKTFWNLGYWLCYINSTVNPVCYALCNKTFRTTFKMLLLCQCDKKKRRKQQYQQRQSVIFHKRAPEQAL

[2] = biological target: T1, Muscarinic acetylcholine receptor M3; test: Antagonist potency at human muscarinic acetylcholine M3 receptor expressed in CHO cells assessed as inhibition of Ach-induced calcium mobilization by FLIPR analysis relative to control; format: functional, cell-based; settings: for Kb: read-out: pA2 (converted)
In short: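 Human M3 receptor in CHO cells, ACh-stimulated calcium mobilization by FLIPR. pA2 derived from the ratio of the ACh EC50 with and without antagonist. Run only where the IC50 was below 10 nM. Values above 11 could not be determined accurately.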
Target sequence in this assay (P20309 whole entry): as above

[3] = biological target: T1, Muscarinic acetylcholine receptor M3
Target sequence in this assay (P20309 whole entry, looked up): as the sequence (P20309 whole entry) above

[4] = Plasma clearance in rat at 1 mg/kg, iv; format: ADME, organism-based; set-up: dose 1 mg/kg, route intravenous
In short: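 Rats dosed iv at 1 mg/kg. Systemic plasma clearance in ml/min/kg.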

Rattus norvegicus = test: Oral bioavailability in rat at 2 mg/kg; format: ADME, organism-based; settings: in vivo, BLD = below limit of detection
In short: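 Rats dosed orally at 2 mg/kg. Percent bioavailability calculated from plasma levels.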

Mus musculus [5] = test: Antagonist potency at muscarinic acetylcholine M3 receptor in intranasally dosed mouse assessed as inhibition of Mch-induced bronchoconstriction; format: functional
In short: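 Conscious mice challenged with methacholine to induce bronchoconstriction. ED50 expressed as µg per mouse, n = 1.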

[6] = biological target: T2, Muscarinic acetylcholine receptor M2 (Homo sapiens, UniProt P08172); test: Displacement of [3H]-N-methyl scopolamine from muscarinic acetylcholine M2 receptor expressed in CHO cell membrane; format: cell membranes
T2 sequence (P08172 whole entry): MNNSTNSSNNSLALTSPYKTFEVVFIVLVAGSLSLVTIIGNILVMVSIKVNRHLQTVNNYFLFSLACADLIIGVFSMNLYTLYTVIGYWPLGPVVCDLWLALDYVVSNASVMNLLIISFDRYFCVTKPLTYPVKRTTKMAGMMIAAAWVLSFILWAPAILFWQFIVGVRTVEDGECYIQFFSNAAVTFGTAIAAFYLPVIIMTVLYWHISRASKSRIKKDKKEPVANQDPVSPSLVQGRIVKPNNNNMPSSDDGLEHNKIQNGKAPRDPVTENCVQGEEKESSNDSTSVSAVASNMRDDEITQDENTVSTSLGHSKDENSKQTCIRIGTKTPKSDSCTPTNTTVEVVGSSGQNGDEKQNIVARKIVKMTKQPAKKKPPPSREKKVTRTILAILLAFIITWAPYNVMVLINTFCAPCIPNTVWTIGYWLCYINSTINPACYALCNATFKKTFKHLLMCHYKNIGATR
In short: (§1)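 Membranes from CHO cells, SPA-format radioligand binding against 0.5 nM [3H]-N-methyl scopolamine. Values are the mean of three independent assays.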

[7] = biological target: T1, Muscarinic acetylcholine receptor M3; test: Displacement of [3H]-N-methyl scopolamine from muscarinic acetylcholine M3 receptor expressed in CHO cell membrane; format: cell membranes; in short: as §1
Target sequence in this assay (P20309 whole entry): as the sequence (P20309 whole entry) above

Mus musculus [8] = test: Bronchoprotective activity in mouse against methacholine-induced bronchoconstriction assessed as time duration of bronchoprotection at 0.05 ug administered intranasally; format: functional
In short: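 Conscious mice, methacholine-induced bronchoconstriction. Duration of bronchoprotection taken as the time to 50% loss of maximum protection.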

[9] = biological target: T3, Muscarinic acetylcholine receptor M1 (Homo sapiens, UniProt P11229); test: Displacement of [3H]-N-methyl scopolamine from muscarinic acetylcholine M1 receptor expressed in CHO cell membrane; format: cell membranes; in short: as §1
T3 sequence (P11229 whole entry): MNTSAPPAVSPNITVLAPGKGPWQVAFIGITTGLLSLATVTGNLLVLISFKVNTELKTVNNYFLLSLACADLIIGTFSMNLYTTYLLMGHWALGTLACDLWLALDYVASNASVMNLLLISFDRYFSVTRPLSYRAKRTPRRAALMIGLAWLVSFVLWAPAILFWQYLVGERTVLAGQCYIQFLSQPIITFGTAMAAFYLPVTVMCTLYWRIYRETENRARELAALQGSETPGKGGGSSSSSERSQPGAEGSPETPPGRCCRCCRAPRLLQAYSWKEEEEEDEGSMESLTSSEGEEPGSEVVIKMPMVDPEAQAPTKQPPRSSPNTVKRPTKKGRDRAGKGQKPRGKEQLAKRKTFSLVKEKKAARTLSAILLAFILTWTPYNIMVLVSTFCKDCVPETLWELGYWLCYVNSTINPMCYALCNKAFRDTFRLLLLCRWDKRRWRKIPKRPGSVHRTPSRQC

Row | Structure (SMILES) | IC50 [1] [nM] | Kb [2] [nM] | other results
1 | C[N+]1(CC2CC2)[C@@H]2CC[C@H]1C[C@@H](CC(C#N)(c1ccccc1)c1ccccc1)C2 (mixture of isomers) | < 10 | 0.0501 | 
2 | C[N+]1(CCO)[C@@H]2CC[C@H]1C[C@@H](CC(C#N)(c1ccccc1)c1ccccc1)C2 (mixture of isomers) | < 10 | 0.158 | 
3 | CCC[N+]1(C)[C@@H]2CC[C@H]1C[C@@H](CC(C#N)(c1ccccc1)c1ccccc1)C2 (mixture of isomers) | < 10 | 0.0501 | 
4 | C[N@+]1(CCCOc2ccccc2)C2CCC1C[C@@H](CC(C#N)(c1ccccc1)c1ccccc1)C2 | < 10 | < 0.01 | 
5 | C=CCCCC[N@+]1(C)C2CCC1C[C@@H](CC(C#N)(c1ccccc1)c1ccccc1)C2 | 32 |  | 
6 | C[N+]1(CC2CCCCC2)[C@@H]2CC[C@H]1C[C@@H](CC(C#N)(c1ccccc1)c1ccccc1)C2 (mixture of isomers) | 89.6 |  | 
7 | COCC[N+]1(C)[C@@H]2CC[C@H]1C[C@@H](CC(C#N)(c1ccccc1)c1ccccc1)C2 (mixture of isomers) | < 10 | 0.501 | 
8 | CCCCCCCCCCCC[N+]1(C)[C@@H]2CC[C@H]1C[C@H](CC(C#N)(c1ccccc1)c1ccccc1)C2 (mixture of isomers) | 64 |  | 
9 | C=CCCCC[N@+]1(C)C2CCC1C[C@H](CC(C#N)(c1ccccc1)c1ccccc1)C2 [listing 1 of 2 here] |  |  | pA2 [3]: Active
10 | CCCC[N@+]1(C)C2CCC1C[C@H](CC(C#N)(c1ccccc1)c1ccccc1)C2 | < 10 | < 0.01 | 
11 | C[N+]1(CCCC#N)[C@@H]2CC[C@H]1C[C@@H](CC(C#N)(c1ccccc1)c1ccccc1)C2 (mixture of isomers) | < 10 | 0.158 | 
12 | C[N@+]1(CC2CC2)C2CCC1C[C@H](CC(C#N)(c1ccccc1)c1ccccc1)C2 | 26.3 |  | 
13 | C[N@+]1(CCOc2ccccc2)C2CCC1C[C@@H](CC(C#N)(c1ccccc1)c1ccccc1)C2 | < 10 | < 0.01 | 
14 | C[N@+]1(CCCc2ccccc2)C2CCC1C[C@@H](CC(C#N)(c1ccccc1)c1ccccc1)C2 | < 10 | < 0.01 | 
15 | C=CCCCC[N+]1(C)[C@@H]2CC[C@H]1C[C@@H](CC(C#N)(c1ccccc1)c1ccccc1)C2 (mixture of isomers) | 85.2 |  | 
16 | C[N+]1(Cc2ccccc2)[C@@H]2CC[C@H]1C[C@@H](CC(C#N)(c1ccccc1)c1ccccc1)C2 (mixture of isomers) | 318 |  | 
17 | C=CC[N+]1(C)[C@@H]2CC[C@H]1C[C@@H](CC(C#N)(c1ccccc1)c1ccccc1)C2 (mixture of isomers) | < 10 | 1.26 | 
18 | C[N@+]1(CC2CC2)C2CCC1C[C@@H](CC(C#N)(c1ccccc1)c1ccccc1)C2 | < 10 | 0.0251 | 
19 | COCCOCC[N+]1(C)[C@@H]2CC[C@H]1C[C@@H](CC(C#N)(c1ccccc1)c1ccccc1)C2 (mixture of isomers) | < 10 | 0.631 | 
20 | CCCCCC[N@+]1(C)C2CCC1C[C@H](CC(C#N)(c1ccccc1)c1ccccc1)C2 | < 10 | < 0.01 | 
21 | C[N@+]1(CCOCc2ccccc2)C2CCC1C[C@@H](CC(C#N)(c1ccccc1)c1ccccc1)C2 | < 10 | < 0.01 | 
22 | CCCCCCCC[N@+]1(C)C2CCC1C[C@H](CC(C#N)(c1ccccc1)c1ccccc1)C2 | < 10 | 0.0794 | 
23 | C=CCCCC[N@+]1(C)C2CCC1C[C@H](CC(C#N)(c1ccccc1)c1ccccc1)C2.[Br-] |  |  | clearance [4]: 125 mL/min/kg; F (Rattus norvegicus): BLD; ED50 (Mus musculus [5]): 0.02 µg; Ki [6]: 0.1 nM; Ki [7]: 0.16 nM; Time (Mus musculus [8]): >96 h; Ki [9]: 0.12 nM; pA2 ([2]; cho): > 11
24 | C=CCCCC[N@+]1(C)C2CCC1C[C@H](CC(C#N)(c1ccccc1)c1ccccc1)C2 [listing 2 of 2 here] | < 10 | < 0.01 | 
25 | C[N+]1(CCC2CCCCC2)[C@@H]2CC[C@H]1C[C@@H](CC(C#N)(c1ccccc1)c1ccccc1)C2 (mixture of isomers) | 109 |  | 
26 | CC[N+]1(C)[C@@H]2CC[C@H]1C[C@@H](CC(C#N)(c1ccccc1)c1ccccc1)C2 (mixture of isomers) | < 10 | 0.0501 | 
27 | C[N@+]1(CCCOCc2ccccc2)C2CCC1C[C@@H](CC(C#N)(c1ccccc1)c1ccccc1)C2 | < 10 | 0.0398 | 

— ChEMBL document CHEMBL2021865, “Design, synthesis and structure-activity relationship of N-substituted tropane muscarinic acetylcholine receptor antagonists” (Bioorg Med Chem Lett, 2012)
